Screening data from PubChem.
Sampled rows, rich in hits. Any-hit rate of the full collection: about 2.7%.
PfM18AAP inh-1: PfM18AAP enzyme inhibition; inhibition, % at 7.35 µM; recombinant PfM18AAP, H-Glu-NHMec fluorogenic cleavage; 290,000 compounds, 1.2% hits;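 active = inhibition above the campaign mean inhibition over all tested compounds plus 3 SD, cut at about 28% in these data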;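 also: 0% = plate median of test compound wells and 100% = 2 mM ZnCl2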
zVAD death inh: blocks zVAD induced death of L929 cells; L929 zVAD necroptosis rescue, ATP luminescence, 24 h; with zVAD 60 µM; 220,000 compounds, 0.38% hits; AID 1377; viability rescue, % at 10 µM;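 active = activation, scaled between plate controls, above about 75%, limit read from the data; inactive = activation under that limit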;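 also: 0% = zVAD with DMSO and 100% = DMSO alone without zVAD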
RBBP9 inh: blocks human serine hydrolase RBBP9; 220,000 compounds, 0.2% hits; recombinant RBBP9, FP-Rh probe fluorescence polarization; AID 1515; inhibition, % at 7.94 µM;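 active = inhibition above the campaign mean of all tested compounds plus 3 SD, cut at about 14% in these data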;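 also: plate controls were DMSO wells with RBBP9 for no effect and wells lacking RBBP9 protein for full effect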
Target sequence (O75884 whole entry, looked up): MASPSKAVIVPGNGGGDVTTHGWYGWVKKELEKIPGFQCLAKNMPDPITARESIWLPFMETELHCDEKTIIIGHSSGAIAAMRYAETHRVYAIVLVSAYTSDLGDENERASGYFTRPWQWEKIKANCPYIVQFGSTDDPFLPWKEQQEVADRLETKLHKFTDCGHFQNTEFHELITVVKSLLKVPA
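Measured by – fluorescence polarization · Test system – RBBP9 protein · Input – 2.5 µM RBBP9 dispensing solution, before mixing · Measure – percent inhibition from mP, scaled between DMSO and no-protein wells · Benchmarks – DMSO-treated enzyme wells and wells lacking RBBP9 · Times – preincubation 30 min plus labeling 45 min at 25 °C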
TNF death inh: inhibitors of TNF-alpha induced necroptosis in Jurkat FADD-/- cells; Jurkat FADD-/- TNF necroptosis rescue, ATP luminescence, 24 h; 0 = TNF only, 100 = no-TNF cells; 220,000 compounds, 0.068% hits; activation (protection from cell death), % at 10 µM;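 active = activation, meaning protection from cell death, of at least 50% relative to plate controls; inactive = activation below 50%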;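 also: necroptosis triggered by 40 ng/mL TNF-alpha added together with compound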
Wee1 degr inh: blocks degradation of human Wee1 kinase. HeLa Luc-Wee1K328M stability, luciferase luminescence; 100% = proteasome inhibitor MG132 effect. AID 1321. reporter increase, % at 5 µM. 220,000 compounds, 1.2% hits. P30291;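 active = activation above the mean of all tested compounds plus 3 SD, set per screening run, cut at about 8.8% in these data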;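 also: cells exposed to compound for 20 h before luminescence read; 0% = DMSO alone and 100% = MG132 at 30 µM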
p97 inhibitor: inhibitors of human p97 ATPase; P55072; recombinant p97 ATPase, Kinase-Glo ATP luminescence, 3 h; 220,000 compounds, 0.42% hits; inhibition, % at 8 µM; in the data active = inhibition above about 15%;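 also: 0% = DMSO vehicle and 100% = wells lacking enzyme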
PfM18AAP inh-2: PfM18AAP inhibition, confirmation; shares compounds with PfM18AAP inh-1; recombinant PfM18AAP, H-Glu-NHMec fluorogenic cleavage; inhibition, % at 7.35 µM; 2,400 compounds, 28% hits;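 active = mean inhibition over replicate wells above the hit cutoff set for the earlier primary screen, cut at about 29% in these data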;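 also: 0% = median of test compound wells and 100% = 2 mM ZnCl2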
CTSL1 confirm: Cathepsin L (human) inhibition, confirmation. shares compounds with PfM18AAP inh-1. purified cathepsin L1, Z-Leu-Arg-MCA fluorescence. inhibition, % at 5.96 µM. 2,400 tested, under 10 active;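 active = average inhibition across replicates above the hit cutoff set in the earlier primary screen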;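 also: 0% = median of test compound wells and 100% = Z-Phe-Ala-diazomethylketone 1 µM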
Target sequence (P07711 whole entry, looked up): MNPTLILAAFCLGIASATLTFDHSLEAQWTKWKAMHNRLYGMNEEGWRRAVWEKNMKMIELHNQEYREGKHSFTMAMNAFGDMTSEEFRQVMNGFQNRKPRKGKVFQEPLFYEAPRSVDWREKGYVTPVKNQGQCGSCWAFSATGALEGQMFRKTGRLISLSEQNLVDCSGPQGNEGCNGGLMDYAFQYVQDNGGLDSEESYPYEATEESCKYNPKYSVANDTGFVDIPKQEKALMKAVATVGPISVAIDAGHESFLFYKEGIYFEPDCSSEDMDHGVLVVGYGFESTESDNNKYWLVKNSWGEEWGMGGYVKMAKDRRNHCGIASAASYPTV
Numbers without * were called inactive.

Results for Cc1nnc(N/N=C/c2ccc(-c3ccc(Br)cc3)o2)n1N ?
PfM18AAP inh-1: 50.8*; zVAD death inh: 29.1; RBBP9 inh: -4.1; TNF death inh: -1.6; Wee1 degr inh: -1.6; p97 inhibitor: 8.9; PfM18AAP inh-2: 3.2; CTSL1 confirm: 2.5

What do the screens show for `O=C(CN1CCN(c2ccccc2O)CC1)Nc1cccnc1Cl`?
PfM18AAP inh-1: 20.1; zVAD death inh: -0.2; RBBP9 inh: -6.8; TNF death inh: 0.0; Wee1 degr inh: -3.1; p97 inhibitor: -2.7

Results for Cc1cc(C)nc(NC(=O)Nc2ccc3c(c2)OCO3)c1 ?
PfM18AAP inh-1: -11.8; zVAD death inh: 30.7; RBBP9 inh: 2.5; TNF death inh: 0.8; Wee1 degr inh: 1.6; p97 inhibitor: 0.3

What do the screens show for `COc1ccc(C2OC(=O)CC2C(=O)NCc2ccc(Cl)cc2)cc1OC` (centres undefined)?
PfM18AAP inh-1: -0.4; zVAD death inh: -0.9; RBBP9 inh: -4.4; TNF death inh: 1.3; Wee1 degr inh: -4.0; p97 inhibitor: 4.7

Results for COCc1cc(C)nc(SCC(=O)c2ccc(O)c(O)c2)c1C#N ?
PfM18AAP inh-1: 61.9*; zVAD death inh: 42.0; RBBP9 inh: -11.2; TNF death inh: -3.6; Wee1 degr inh: -0.4; p97 inhibitor: 7.8; PfM18AAP inh-2: 39.3*; CTSL1 confirm: -1.6

How did c1cnc2c(OCc3cn4cccnc4n3)cccc2c1 do in these assays?
PfM18AAP inh-1: 7.1; zVAD death inh: 0.3; RBBP9 inh: 0.4; TNF death inh: -0.1; Wee1 degr inh: 1.8; p97 inhibitor: 3.1

What do the screens show for `CCOc1ccc(-c2nnc(-c3ccncc3)o2)cc1OCC`?
PfM18AAP inh-1: 3.3; zVAD death inh: 1.5; RBBP9 inh: 3.0; TNF death inh: -1.1; Wee1 degr inh: 2.5; p97 inhibitor: 2.6

How did COc1cccc(C(=O)Nn2cnnc2)c1OC do in these assays?
PfM18AAP inh-1: 43.3*; PfM18AAP inh-2: 51.5*; CTSL1 confirm: -4.5

How did O=C(c1ccccc1)c1c[nH]c(C(=O)NNc2ccccc2)c1 do in these assays?
PfM18AAP inh-1: 14.5; zVAD death inh: -0.1; RBBP9 inh: 0.1; TNF death inh: 9.2; Wee1 degr inh: -2.3; p97 inhibitor: 0.7

How did Nc1nnc(CC(=O)N/N=C/c2ccc(-c3ccc(F)cc3)o2)s1 do in these assays?
PfM18AAP inh-1: 12.3; zVAD death inh: 1.3; RBBP9 inh: -4.6; TNF death inh: 0.9; Wee1 degr inh: -3.0; p97 inhibitor: -2.6

How did Cc1ccc(-c2nc(N/N=C/c3cccnc3)c3ccccc3n2)cc1 do in these assays?
PfM18AAP inh-1: 43.3*; zVAD death inh: -2.2; RBBP9 inh: -2.5; TNF death inh: -12.0; Wee1 degr inh: -0.5; p97 inhibitor: -52.9; PfM18AAP inh-2: -33.2; CTSL1 confirm: 6.1

How did O=C(c1ccco1)c1coc2c1cc(O)c1ccccc12 do in these assays?
PfM18AAP inh-1: 12.6; zVAD death inh: 4.9; RBBP9 inh: 3.0; TNF death inh: 1.2; Wee1 degr inh: -1.8; p97 inhibitor: 5.9

Results for Cc1cc(C)nc(SCNC(=O)c2ccc(Cl)cc2)n1 ?
PfM18AAP inh-1: 51.5*; zVAD death inh: -0.2; RBBP9 inh: -3.3; TNF death inh: -0.3; Wee1 degr inh: -2.1; p97 inhibitor: 3.1; PfM18AAP inh-2: -29.3; CTSL1 confirm: 0.2

What do the screens show for `O=c1c2cc3c(=O)n(-c4ccccc4O)c(=O)c3cc2c(=O)n1-c1ccccc1O`?
PfM18AAP inh-1: 41.1*; zVAD death inh: 0.1; RBBP9 inh: -0.6; TNF death inh: -1.4; Wee1 degr inh: -3.1; p97 inhibitor: 2.4; PfM18AAP inh-2: -40.3; CTSL1 confirm: 5.5

How did O=C(COc1ccc(F)cc1)c1c(O)cc(O)cc1O do in these assays?
PfM18AAP inh-1: 32.6*; zVAD death inh: -0.3; RBBP9 inh: 4.5; TNF death inh: 3.4; Wee1 degr inh: 3.4; p97 inhibitor: 8.2; PfM18AAP inh-2: 23.2; CTSL1 confirm: -1.0

What do the screens show for `O=C1/C(=C/c2ccco2)SC(=S)N1CCC(=O)N1CCCCC1CCO` (centres undefined)?
PfM18AAP inh-1: 31.8*; PfM18AAP inh-2: -26.4; CTSL1 confirm: 1.4

What do the screens show for `CCOC(=O)CCNC(=O)N1CCCC(N(C)CCc2ccc(OC)c(OC)c2)C1` (centres undefined)?
PfM18AAP inh-1: -7.3
